Measured values pooled from the literature.
Lines come from different studies, so protocols differ.
Target: Serine/threonine-protein kinase 32A (STK32A, Homo sapiens, UniProt Q8WU08)

CCCOc1ccc([C@@H]2[C@@H](C(=O)O)[C@H](c3ccc4c(c3)OCO4)CN2CC(=O)Nc2c(CC)cccc2CC)cc1  remaining binding (cell-free assay; competition with immobilised ligand; 1 µM): 85%
CNC(=O)[C@@H]1CC[C@@H](n2c(-c3ccc4cnccc4c3)nc3ccc(C(=O)NCc4cccc(C(N)=O)c4)cc32)C1  remaining binding (binding; competition with immobilised ligand; 1 µM): 100%
COc1ncc2cc3ccccc3nc2c1C#N  remaining binding (binding; competition with immobilised ligand; 5 µM): 100%
CN(c1nccc(-c2cnn3ncccc23)n1)C1CC1  remaining binding (binding; 1 µM): 100%
O=C(NCCCN1CCOCC1)c1ccc(Nc2nccc(-c3cc4ccccc4s3)n2)cc1  remaining binding (binding; competition with immobilised ligand; 1 µM): 100%
c1cnn2ncc(-c3ccnc(N4CCC45COC5)n3)c2c1  remaining binding (binding; 1 µM): 58%
CC(=O)Nc1c(C(C)=O)c(=O)n(C)c2nc(-c3ccc(Cl)cc3Cl)c(-c3ccc(Cl)cc3)cc12  remaining binding (cell-free assay; competition with immobilised ligand; 1 µM): 82%
C[C@H]1CCN(c2nccc(-c3cnn4ncccc34)n2)C1  remaining binding (binding; 1 µM): 64%
c1cncc(-c2cccc(Nc3nccc(NC4CCCCC4)n3)c2)c1  remaining binding (binding; competition with immobilised ligand; 10 µM): 69%
CN([C@@H]1CCc2c(CC(=O)O)c3cc(S(C)(=O)=O)ccc3n2C1)S(=O)(=O)c1ccc(F)cc1  remaining binding (cell-free assay; competition with immobilised ligand; 1 µM): 100%
F[C@@H]1CCN(c2nccc(-c3cnn4ncccc34)n2)C1  remaining binding (binding; 1 µM): 100%
O=C(NCC1CCOCC1)c1n[nH]cc1NC(=O)c1c(F)cccc1F  remaining binding (binding; competition with immobilised ligand; 1 µM): 88%
Cc1cnn2ncc(-c3ccnc(N(C)C)n3)c2c1  remaining binding (binding; 1 µM): 71%
CNC(=O)Nc1ccc2c(c1)CC[C@@]21OC(=O)N(CC(=O)N(Cc2ccc(F)cc2)[C@@H](C)C(F)(F)F)C1=O  remaining binding (binding; competition with immobilised ligand; 1 µM): 88%
O=C(c1ccc(Nc2nccc(-c3cc4ccccc4s3)n2)cc1)N1CCC(N2CCCC2)CC1  remaining binding (binding; competition with immobilised ligand; 1 µM): 100%
N#Cc1ccc(Nc2ccc3[nH]c(=O)[nH]c3c2)c(Cl)c1  remaining binding (binding; competition with immobilised ligand; 1 µM): 81%
C=CC(=O)N1CCC(C(=O)NCC(=O)N2CCN(c3nc(-c4cnc(N)nc4C(F)F)nc(N4CCOCC4)n3)CC2)CC1  remaining binding (binding; competition with immobilised ligand; 1 µM): 91%
COc1cnc(Nc2cccc(S(N)(=O)=O)c2)nc1N1CCN(c2ccccc2)C(=O)C1  remaining binding (binding; competition with immobilised ligand; 1 µM): 98%
COc1ccnn2ncc(-c3ccnc(N(C)C)n3)c12  remaining binding (binding; 1 µM): 74%
O=C(c1ccc(Nc2ncc(Cl)c(-c3ccc(Cl)s3)n2)cc1)N1CCC(N2CCCC2)CC1  remaining binding (binding; competition with immobilised ligand; 1 µM): 70%
N[C@H]1CCN(c2nccc(-c3cnn4ncccc34)n2)C1  remaining binding (binding; 1 µM): 87%
Cc1c[nH]c2nccc(Oc3c(F)cc(Nc4cc(Cl)nc(N)n4)cc3F)c12  remaining binding (cell-free assay; competition with immobilised ligand; 0.1 µM): 86%
